Test results reported in ChEMBL document CHEMBL1129945, “New 2-piperazinylbenzimidazole derivatives as 5-HT3 antagonists. Synthesis and pharmacological evaluation” (J Med Chem, 1997).
pKi: −log10 of the molar value.

Experiments:
[1] = molecular target: 5-hydroxytryptamine receptor 4 (Cavia porcellus, UniProt O70528); assay: In vitro by displacement of [3H]GR-113808 from 5-hydroxytryptamine 4 receptor on guinea pig striatal membrane; parameters: species or system Striatum
Procedure, shortened: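 Striatal membranes from male Dunkin-Hartley guinea pigs (350-400 g) in 50 mM Hepes pH 7.4, 800-900 µg protein. Nonspecific binding with 10 µM 5-HT. Incubation 30 min at 25 °C, then filtration and scintillation counting. Triplicate, 10-12 concentrations, two experiments. IC50 and Ki calculated.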

[2] = molecular target: 5-hydroxytryptamine receptor 2A (Rattus norvegicus, UniProt P14842); assay: Binding affinity was evaluated in vitro by displacement of [3H]ketanserin from 5-hydroxytryptamine 2A receptor on rat cortical membrane
5-hydroxytryptamine receptor 2A, sequence (P14842 whole entry): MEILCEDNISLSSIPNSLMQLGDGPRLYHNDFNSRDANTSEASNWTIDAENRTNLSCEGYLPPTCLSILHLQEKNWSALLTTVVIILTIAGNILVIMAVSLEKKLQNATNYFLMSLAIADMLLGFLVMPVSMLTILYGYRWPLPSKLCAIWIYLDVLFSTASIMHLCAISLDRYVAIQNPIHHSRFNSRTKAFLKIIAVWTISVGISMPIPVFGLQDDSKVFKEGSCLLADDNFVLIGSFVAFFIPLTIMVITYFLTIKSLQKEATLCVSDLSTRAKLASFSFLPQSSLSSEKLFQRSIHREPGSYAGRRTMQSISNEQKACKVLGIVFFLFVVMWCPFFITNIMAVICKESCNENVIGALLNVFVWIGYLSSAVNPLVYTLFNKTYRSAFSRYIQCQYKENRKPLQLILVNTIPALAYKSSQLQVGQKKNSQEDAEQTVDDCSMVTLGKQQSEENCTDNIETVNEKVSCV
Procedure, shortened: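 Prefrontal cortex membranes from adult male Wistar rats (220-280 g), final dilution 1:60 wt/vol in 50 mM Tris-HCl. Displacer added in Tris-HCl with 10% ethanol. [3H]ketanserin at 0.8 nM final. Nonspecific binding with 1 µM methysergide. Triplicate competition, 10-12 displacer concentrations, two separate experiments. Filtration and scintillation counting. IC50 and Ki calculated.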

[3] = molecular target: T1, 5-hydroxytryptamine receptor 1A (Rattus norvegicus, UniProt P19327); assay: In vitro by displacement of [3H]8-OH-DPAT from 5-hydroxytryptamine 1A receptor on rat cortical membrane
T1 sequence (P19327 whole entry): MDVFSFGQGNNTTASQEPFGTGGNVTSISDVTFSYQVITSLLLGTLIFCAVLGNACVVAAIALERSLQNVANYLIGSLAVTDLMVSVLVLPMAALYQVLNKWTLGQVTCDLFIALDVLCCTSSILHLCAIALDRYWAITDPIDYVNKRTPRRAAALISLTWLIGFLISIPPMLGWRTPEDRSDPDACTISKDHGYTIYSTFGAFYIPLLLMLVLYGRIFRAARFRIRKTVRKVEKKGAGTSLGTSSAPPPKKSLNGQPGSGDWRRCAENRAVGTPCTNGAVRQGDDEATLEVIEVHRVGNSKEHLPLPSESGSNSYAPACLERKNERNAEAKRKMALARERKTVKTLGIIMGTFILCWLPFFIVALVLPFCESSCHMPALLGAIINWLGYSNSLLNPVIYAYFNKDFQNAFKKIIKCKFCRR
Procedure, shortened: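 Cerebral cortex membranes from adult male Wistar rats (220-280 g) in 50 mM Tris-HCl with 4 mM CaCl2, 0.1% ascorbate and 10 µM pargyline. [3H]8-OH-DPAT at 1.5 nM final. Nonspecific binding with 10 µM 5-HT. Incubation 30 min at 37 °C. Triplicate, 10-12 concentrations, two experiments. IC50 and Ki calculated.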

[4] = molecular target: T2, Serotonin 3 (5-HT3) receptor (Rattus norvegicus, UniProt P35563+Q9JJ16); assay: In vitro by displacement of [3H]LY-278584 from 5-hydroxytryptamine 3 receptor on rat entorhinal cortex
T2 sequence (P35563 whole entry): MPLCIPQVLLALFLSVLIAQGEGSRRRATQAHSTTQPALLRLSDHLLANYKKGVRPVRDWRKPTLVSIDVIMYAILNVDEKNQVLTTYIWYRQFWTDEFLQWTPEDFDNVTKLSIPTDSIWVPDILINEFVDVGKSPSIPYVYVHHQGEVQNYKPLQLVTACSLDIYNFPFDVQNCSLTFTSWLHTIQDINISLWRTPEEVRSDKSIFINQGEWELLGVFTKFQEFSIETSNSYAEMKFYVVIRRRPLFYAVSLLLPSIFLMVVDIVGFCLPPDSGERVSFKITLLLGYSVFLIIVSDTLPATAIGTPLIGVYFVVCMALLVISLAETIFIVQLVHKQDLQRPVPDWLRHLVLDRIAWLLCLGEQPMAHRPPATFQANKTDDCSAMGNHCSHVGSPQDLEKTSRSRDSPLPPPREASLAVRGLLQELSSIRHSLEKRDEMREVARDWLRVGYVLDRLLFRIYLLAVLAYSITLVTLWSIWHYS
T2 sequence (Q9JJ16 whole entry): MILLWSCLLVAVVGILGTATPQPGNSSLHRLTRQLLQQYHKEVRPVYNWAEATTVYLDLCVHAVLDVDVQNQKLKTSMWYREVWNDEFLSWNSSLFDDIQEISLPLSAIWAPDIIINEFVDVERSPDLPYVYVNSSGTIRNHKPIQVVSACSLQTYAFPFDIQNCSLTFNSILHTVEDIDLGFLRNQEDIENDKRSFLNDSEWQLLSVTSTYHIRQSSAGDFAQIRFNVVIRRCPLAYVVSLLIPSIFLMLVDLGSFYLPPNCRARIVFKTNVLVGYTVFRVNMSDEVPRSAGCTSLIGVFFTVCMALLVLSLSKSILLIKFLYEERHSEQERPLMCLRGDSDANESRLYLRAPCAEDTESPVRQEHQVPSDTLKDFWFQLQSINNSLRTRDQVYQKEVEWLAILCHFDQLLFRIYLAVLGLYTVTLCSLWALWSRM
Procedure, shortened: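 Entorhinal cortex membranes from male Wistar rats (220-280 g), 500-600 µg protein, in 50 mM Tris-HCl with 5 mM CaCl2, 0.1% ascorbate and 10 µM pargyline. Nonspecific binding with 10 µM 5-HT. Incubation 30 min at 25 °C. Triplicate, 10-12 concentrations, two experiments. IC50 and Ki calculated.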

D(2) dopamine receptor = D(2) dopamine receptor (Rattus norvegicus, UniProt P61169); assay: In vitro by displacement of [3H]raclopride from Dopamine receptor D2 on rat striatal membrane; parameters: species or system Striatum
D(2) dopamine receptor, sequence (P61169 whole entry): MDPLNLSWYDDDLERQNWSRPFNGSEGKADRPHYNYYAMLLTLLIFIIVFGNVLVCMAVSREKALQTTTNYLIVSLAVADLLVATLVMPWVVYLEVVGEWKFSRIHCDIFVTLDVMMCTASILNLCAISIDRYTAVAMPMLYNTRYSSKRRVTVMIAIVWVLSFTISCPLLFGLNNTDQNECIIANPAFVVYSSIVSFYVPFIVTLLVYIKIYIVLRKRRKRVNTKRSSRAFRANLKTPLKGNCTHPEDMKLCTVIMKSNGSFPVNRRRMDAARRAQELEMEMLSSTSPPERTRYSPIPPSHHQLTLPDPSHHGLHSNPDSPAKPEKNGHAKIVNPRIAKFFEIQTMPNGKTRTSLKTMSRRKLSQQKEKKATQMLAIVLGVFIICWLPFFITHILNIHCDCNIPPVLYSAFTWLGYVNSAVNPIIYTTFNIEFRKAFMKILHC

Rattus norvegicus = assay: In vivo effective dose against Bezold-Jarisch reflex evoked by 5-HT in urethane-anesthetized rats; format: functional
Procedure, shortened: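 Bradycardia induced by iv bolus of 5-HT 30 µg/kg. Antagonist or saline given iv (1 mL/kg) after recovery, and 5-HT challenge repeated 5 min later. Heart rate taken from the carotid pressure signal. ED50 in µg/kg iv by linear regression from 3-5 doses, 4-5 rats per dose.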

5-hydroxytryptamine receptor 4, sequence (O70528 whole entry): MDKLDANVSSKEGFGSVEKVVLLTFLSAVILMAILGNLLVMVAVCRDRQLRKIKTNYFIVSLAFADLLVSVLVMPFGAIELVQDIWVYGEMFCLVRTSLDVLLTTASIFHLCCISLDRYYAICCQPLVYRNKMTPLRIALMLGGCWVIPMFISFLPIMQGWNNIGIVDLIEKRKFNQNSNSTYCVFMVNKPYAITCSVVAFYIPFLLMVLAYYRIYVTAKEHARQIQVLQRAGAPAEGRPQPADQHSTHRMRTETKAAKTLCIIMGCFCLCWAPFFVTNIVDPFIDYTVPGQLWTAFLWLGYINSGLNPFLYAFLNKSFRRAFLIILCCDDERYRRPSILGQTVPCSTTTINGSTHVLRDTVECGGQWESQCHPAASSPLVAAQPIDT

| SMILES | pKi [1] | pKi [2] | pKi [3] | pKi [4] | pKi (D(2) dopamine receptor) | ED50 (Rattus norvegicus) [µg/kg] |
| --- | --- | --- | --- | --- | --- | --- |
| O=C(OCCN1CCCCC1)c1c[nH]c2ccccc12 | 9.00 |  |  |  |  |  |
| Clc1ccc2c(c1)nc(N1CCNCC1)n2Cc1ccccc1 |  | < 6.00 | < 6.00 |  |  |  |
| COc1cccc2nc(N3CCNCC3)n(Cc3ccccc3)c12 |  | < 6.00 | < 6.00 |  |  |  |
| Cc1ccc2c(c1)nc(N1CCNCC1)n2Cc1ccccc1 |  | < 6.00 | < 6.00 |  |  |  |
| Oc1ccc2nc(N3CCNCC3)n(Cc3ccccc3)c2c1 |  | < 6.00 | < 6.00 |  |  |  |
| c1ccc2c(c1)nc(N1CCNCC1)n2C1CC1 |  | < 6.00 | < 6.00 |  |  |  |
| CCCn1c(N2CCNCC2)nc2ccccc21 |  | < 6.00 | < 6.00 |  |  |  |
| Cn1c(N2CCNCC2)nc2ccccc21 | < 6.00 | < 6.00 | < 6.00 | 7.30 | < 6.00 | 5.3 |
| Oc1ccc2c(c1)nc(N1CCNCC1)n2Cc1ccccc1 |  | < 6.00 | < 6.00 |  |  |  |
| COc1ccc2c(c1)nc(N1CCNCC1)n2Cc1ccccc1 |  | < 6.00 | < 6.00 |  |  |  |
| Fc1ccc2c(c1)nc(N1CCNCC1)n2Cc1ccccc1 |  | < 6.00 | < 6.00 |  |  |  |
| COc1cccc2c1nc(N1CCNCC1)n2Cc1ccccc1 |  | < 6.00 | < 6.00 |  |  |  |
| Clc1cc2nc(N3CCNCC3)n(Cc3ccccc3)c2cc1Cl |  | < 6.00 | < 6.00 |  |  |  |
| CCn1c(N2CCNCC2)nc2ccccc21 |  | < 6.00 | < 6.00 |  |  |  |
| COc1ccc2nc(N3CCNCC3)n(Cc3ccccc3)c2c1 |  | < 6.00 | < 6.00 |  |  |  |
| Cc1cc2nc(N3CCNCC3)n(Cc3ccccc3)c2cc1C |  | < 6.00 | < 6.00 |  |  |  |
| c1ccc(Cn2c(N3CCNCC3)nc3ccccc32)cc1 [LERISETRON] |  | < 6.00 | < 6.00 |  |  | 2 |
| CN1[C@@H]2CC[C@H]1C[C@@H](OC(=O)c1c[nH]c3ccccc13)C2 [TROPISETRON] |  |  |  | 8.80 |  | 1.7 |
